Activity calls are given as the source filed them. The calls are words filed in the database; no cut-off is given here.
Columns and labels:
[1] = biological target: T1, Free fatty acid receptor 1 (Homo sapiens, UniProt O14842); experiment: Agonist activity at human FFA1 receptor expressed in CHO cells assessed as Ca2+ influx by FLIPR assay; assay type: functional, cell-based
In short: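 Ca2+ flux assay in CHO cells stably expressing human FFA1: seeded at 15K/well and grown 16 h, then Fluo 4-AM loaded 1 h at 37 °C with probenecid and fatty acid-free BSA. Compounds tested at various concentrations. Response normalized to vehicle (0%) and 10 µM γ-linolenic acid (100%). EC50 from concentration–response fitting, mean of three determinations.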

[2] = biological target: T1, Free fatty acid receptor 1; experiment: Agonist activity at human FFA1 receptor expressed in CHO cells assessed as Ca2+ influx at 100 nM by FLIPR assay; assay type: functional, cell-based
In short: (§1)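 Human FFA1 stably expressed in CHO cells, seeded at 15K/well and grown 16 h at 37 °C, 5% CO2. Cells loaded 1 h at 37 °C with Fluo 4-AM (2.5 µg/mL), 2.5 mmol/L probenecid and 0.1% fatty acid-free BSA. Single screening concentration as listed. Ca2+ flux read on FLIPR Tetra and expressed as % of the 10 µM γ-linolenic acid response after vehicle subtraction. Mean of three independent experiments.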

[3] = biological target: T1, Free fatty acid receptor 1; experiment: Agonist activity at human FFA1 receptor expressed in CHO cells assessed as Ca2+ influx at 300 nM by FLIPR assay; assay type: functional, cell-based; in short: as §1
[4] = tested on: Mus musculus; experiment: Toxicity in overnight fasted ICR mouse assessed as hypoglycemic effect at 15 mg/kg, po after 30 to 120 mins […]; assay type: organism-based; conditions: in vivo
In short: (§2)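 Fasting hypoglycemia test without a glucose load: male ICR mice, 10 weeks old, fasted overnight, 3 groups of n = 6. Single oral dose of 60 mg/kg test compound, 15 mg/kg glibenclamide or 0.5% CMC-Na vehicle. Tail-vein blood glucose measured by test strip at 0, 30, 60, 90, 120 and 180 min. Mean ± SEM.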

[5] = tested on: Mus musculus; experiment: Antidiabetic activity in overnight fasted ICR mouse assessed as decrease in blood glucose level at […], po administered 30 mins prior to glucose challenge measured after 15 to 120 mins by OGTT method; assay type: functional, organism-based; conditions: 38 umol/kg
In short: (§3)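 Male ICR mice, 10 weeks old, 18-22 g, fasted overnight (12 h), n = 6 per group. Single oral dose in 0.5% CMC-Na vehicle (10 mL/kg), […] for the reference compound (20 mg/kg) and for the test compounds. Oral glucose load (30%, 3 g/kg) given 30 min later. Tail blood glucose measured by test strip at -30, 0, 15, 30, 45, 60 and 120 min. AUC0-2h also derived. Mean ± SEM.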

[6] = tested on: Mus musculus; experiment: Antihyperglycemic activity in overnight fasted STZ-induced type 2 dibetic C57BL/6 mouse assessed as decrease in blood glucose level at 20 mg/kg, po administered 30 mins prior to glucose challenge measured after 15 to 120 mins by OGTT method; assay type: functional, organism-based
In short: (§4)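 Male C57BL/6 mice fed a 45%-fat diet for 4 weeks, given STZ i.p. (80 mg/kg), then high-fat diet for 4 more weeks. Fasting glucose of 11.1 mmol/L or higher taken as diabetic. After a 12 h fast, n = 6 per group, with a normal-mouse control group. Oral dose in 0.5% CMC-Na, then oral glucose (20%, 2 g/kg) 30 min later. Strip glucose at -30 to 120 min.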

[7] = tested on: Mus musculus; experiment: Hepatotoxicity in ICR mouse assessed as total bilirubin levels in serum at 20 mg/kg qd administered through oral gavage for 30 days (reference value: 4.1 +/- 0.4 IU/L); assay type: toxicity, organism-based; conditions: in vivo, 720 h
[8] = tested on: Mus musculus; experiment: Hepatotoxicity in ICR mouse assessed as alanine aminotransferase levels in serum at 20 mg/kg qd administered through oral gavage for 30 days (reference value: 35 +/- 4.3 IU/L); assay type: toxicity, organism-based; conditions: in vivo, 720 h
[9] = tested on: Mus musculus; experiment: Hepatotoxicity in ICR mouse assessed as aspartate aminotransferase levels in serum at 20 mg/kg qd administered through oral gavage for 30 days (reference value: 133.1 +/- 13.1 IU/L); assay type: toxicity, organism-based; conditions: in vivo, 720 h
[10] = tested on: Mus musculus; experiment: Antidiabetic activity in overnight fasted ICR mouse assessed as decrease in blood glucose level at 20 mg/kg, po administered 30 mins prior to glucose challenge measured after 15 to 120 mins by OGTT method; assay type: functional, organism-based; in short: as §3
[11] = tested on: Mus musculus; experiment: Antidiabetic activity in overnight fasted ICR mouse assessed as decrease in plasma glucose AUC at […], po administered 30 mins prior to glucose challenge measured after 15 to 120 mins by OGTT method; assay type: functional, organism-based; in short: as §3
[12] = tested on: Mus musculus; experiment: Antihyperglycemic activity in overnight fasted STZ-induced type 2 dibetic C57BL/6 mouse assessed as decrease in blood glucose level at 30 mg/kg, po administered 30 mins prior to glucose challenge measured after 15 to 120 mins by OGTT method; assay type: functional, organism-based; in short: as §4
[13] = tested on: Mus musculus; experiment: Hepatotoxicity in ICR mouse assessed as total bilirubin levels in serum at 30 mg/kg qd administered through oral gavage for 30 days (reference value: 4.1 +/- 0.4 IU/L); assay type: toxicity, organism-based; conditions: in vivo, 720 h
[14] = tested on: Mus musculus; experiment: Antidiabetic activity in overnight fasted po dosed ICR mouse assessed as decrease in blood glucose level administered 30 mins prior to glucose challenge measured after 15 to 120 mins by OGTT method; assay type: functional, organism-based; in short: as §3
[15] = tested on: Mus musculus; experiment: Toxicity in overnight fasted ICR mouse assessed as hypoglycemic effect at 60 mg/kg, po after 30 to 120 mins […]; assay type: organism-based; conditions: in vivo; in short: as §2
[16] = tested on: Mus musculus; experiment: Antidiabetic activity in overnight fasted ICR mouse assessed as decrease in blood glucose level at 60 mg/kg, po administered 30 mins prior to glucose challenge measured after 60 mins by OGTT method; assay type: functional, organism-based
In short: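 Dose–response OGTT in male ICR mice, 10 weeks old, fasted 12 h, 5 groups of n = 6. Oral doses of 10, 30 or 60 mg/kg, or reference at 20 mg/kg, in 0.5% CMC-Na. Glucose (30%, 3 g/kg) given orally 30 min after dosing. Tail-blood glucose read by test strip at -30, 0, 15, 30, 45, 60 and 120 min. Mean ± SEM.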

[17] = tested on: Mus musculus; experiment: Hepatotoxicity in ICR mouse assessed as alanine aminotransferase levels in serum at 30 mg/kg qd administered through oral gavage for 30 days (reference value: 35 +/- 4.3 IU/L); assay type: toxicity, organism-based; conditions: in vivo, 720 h
[18] = tested on: Mus musculus; experiment: Hepatotoxicity in ICR mouse assessed as aspartate aminotransferase levels in serum at 30 mg/kg qd administered through oral gavage for 30 days (reference value: 133.1 +/- 13.1 IU/L); assay type: toxicity, organism-based; conditions: in vivo, 720 h

T1 sequence (O14842 whole entry): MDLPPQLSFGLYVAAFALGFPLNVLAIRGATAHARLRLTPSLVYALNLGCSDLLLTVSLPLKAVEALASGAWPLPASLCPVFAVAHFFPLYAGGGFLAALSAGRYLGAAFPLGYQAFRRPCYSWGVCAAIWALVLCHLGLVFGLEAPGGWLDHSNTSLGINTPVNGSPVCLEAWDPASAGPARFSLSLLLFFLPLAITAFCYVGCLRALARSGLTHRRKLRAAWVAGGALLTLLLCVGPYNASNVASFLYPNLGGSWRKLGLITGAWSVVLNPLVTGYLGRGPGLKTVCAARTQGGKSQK

| SMILES | Activity [2] [%] | Activity [3] [%] | also measured |
| --- | --- | --- | --- |
| COc1ccc(-c2nc(C)c(COc3ccc4c(c3)OCC4CC(=O)O)s2)cc1 (stereo not drawn) | 46.8 | – | EC50 [1]: 123 nM |
| O=C(O)CC1COc2cc(OCc3nnc(-c4ccccc4)s3)ccc21 (stereo not drawn) | 3.36 | 13.7 | – |
| Cc1nc(-c2cccc(Cl)c2)sc1COc1ccc2c(c1)OCC2CC(=O)O (stereo not drawn) | 43 | – | EC50 [1]: 138 nM |
| Cc1nc(-c2ccccc2F)sc1COc1ccc2c(c1)OCC2CC(=O)O (stereo not drawn) | 25.8 | – | – |
| COc1cc(-c2nc(C)c(COc3ccc4c(c3)OCC4CC(=O)O)s2)cc(OC)c1OC (stereo not drawn) | 7.47 | – | – |
| O=C(O)CC1COc2cc(OCc3nc(-c4ccccc4)cs3)ccc21 (stereo not drawn) | 0.16 | 0.23 | – |
| O=C(O)CC1COc2cc(OCc3cc(-c4ccccc4)on3)ccc21 (stereo not drawn) | 0.84 | 1.67 | – |
| O=C(O)CC1COc2cc(OCc3cn(-c4ccccc4)nn3)ccc21 (stereo not drawn) | – | 0.89 | – |
| O=C(O)CC1COc2cc(OCc3csc(-c4ccccc4)n3)ccc21 (stereo not drawn) | 0.15 | 5.67 | – |
| Cc1nc(-c2ccccc2C(F)(F)F)sc1COc1ccc2c(c1)OCC2CC(=O)O (stereo not drawn) | 7.76 | – | – |
| COc1ccc(Cl)cc1C(=O)NCCc1ccc(S(=O)(=O)NC(=O)NC2CCCCC2)cc1 [GLYBURIDE] | – | – | Activity [4]: Toxic |
| Cc1nc(-c2ccccc2)sc1COc1ccc2c(c1)OCC2CC(=O)O (stereo not drawn) | 54.8 | 67.4 | Activity [5]: Active |
| Cc1nc(-c2ccccc2Cl)sc1COc1ccc2c(c1)OCC2CC(=O)O (stereo not drawn) | 12.4 | – | – |
| Cc1nc(-c2cccc(C(F)(F)F)c2)sc1COc1ccc2c(c1)OCC2CC(=O)O (stereo not drawn) | 35.7 | – | – |
| Cc1nc(-c2ccc(Cl)s2)sc1COc1ccc2c(c1)OCC2CC(=O)O (stereo not drawn) | 8.34 | – | – |
| Cc1nc(-c2ccccc2)oc1COc1ccc2c(c1)OCC2CC(=O)O (stereo not drawn) | 7.15 | 21.2 | – |
| Cc1cc(OCCCS(C)(=O)=O)cc(C)c1-c1cccc(COc2ccc3c(c2)OC[C@H]3CC(=O)O)c1 [FASIGLIFAM] | – | – | Activity [6]: Active; Activity [7]: 4 IU/L; Activity [8]: 48.3 IU/L; Activity [9]: 181.1 IU/L; Activity [10]: Active |

| SMILES | Activity [2] [%] | Activity [3] [%] | also measured |
| --- | --- | --- | --- |
| Cc1nc(-c2ccsc2)sc1COc1ccc2c(c1)OCC2CC(=O)O (stereo not drawn) | 56.5 | – | EC50 [1]: 68.5 nM; Activity [5]: Active |
| Cc1nc(-c2cccc(F)c2)sc1COc1ccc2c(c1)OCC2CC(=O)O (stereo not drawn) | 56.9 | – | EC50 [1]: 64.8 nM; Activity [5]: Active; Activity [11]: Active |
| Cc1nc(-c2cc3ccccc3o2)sc1COc1ccc2c(c1)OCC2CC(=O)O (stereo not drawn) | 14.8 | – | – |
| Cc1cccc(-c2nc(C)c(COc3ccc4c(c3)OCC4CC(=O)O)s2)c1 (stereo not drawn) | 47.2 | – | EC50 [1]: 119 nM |
| O=C(O)CC1COc2cc(OCc3ncc(-c4ccccc4)o3)ccc21 (stereo not drawn) | 2.34 | 10.2 | – |
| O=C(O)CC1COc2cc(OCc3ncc(-c4ccccc4)s3)ccc21 (stereo not drawn) | 5.26 | 19.8 | – |
| Cc1nc(-c2ccc(C(F)(F)F)cc2)sc1COc1ccc2c(c1)OCC2CC(=O)O (stereo not drawn) | 50.4 | – | EC50 [1]: 96.7 nM |
| Cc1ccc(-c2nc(C)c(COc3ccc4c(c3)OCC4CC(=O)O)s2)cc1 (stereo not drawn) | 54.9 | – | EC50 [1]: 73.5 nM; Activity [5]: Active; Activity [11]: Active |
| Cc1nc(-c2cccc3ccccc23)sc1COc1ccc2c(c1)OCC2CC(=O)O (stereo not drawn) | 8.53 | – | – |
| Cc1cc(COc2ccc3c(c2)OCC3CC(=O)O)nn1-c1ccccc1 (stereo not drawn) | 0.98 | 1.23 | – |
| Cc1nc(-c2ccc(Cl)cc2)sc1COc1ccc2c(c1)OCC2CC(=O)O (stereo not drawn) | 53.4 | – | EC50 [1]: 85.6 nM; Activity [5]: Active; Activity [11]: Active |
| Cc1nc(-c2cccs2)sc1COc1ccc2c(c1)OCC2CC(=O)O (stereo not drawn) | 35.1 | – | – |
| Cc1ccccc1-c1nc(C)c(COc2ccc3c(c2)OCC3CC(=O)O)s1 (stereo not drawn) | 10.7 | – | – |
| Cc1nc(-c2ccc(F)cc2)sc1COc1ccc2c(c1)OCC2CC(=O)O (stereo not drawn) | 61.6 | – | Activity [12]: Active; Activity [13]: 4 IU/L; EC50 [1]: 48.7 nM; Activity [5]: Active; Activity [14]: Dose-dependent effect; Activity [15]: Non-toxic; Activity [16]: Active; Activity [17]: 37.5 IU/L; Activity [11]: Active; Activity [18]: 141.8 IU/L |
| O=C(O)CC1COc2cc(OCc3nnc(-c4ccccc4)o3)ccc21 (stereo not drawn) | 1.54 | 6.31 | – |
| COc1cc(OC)cc(-c2nc(C)c(COc3ccc4c(c3)OCC4CC(=O)O)s2)c1 (stereo not drawn) | 17.5 | – | – |
